According to ChEMBL document CHEMBL1268856, “The tomato saponin, esculeoside A” (J Nat Prod, 2010):
Activity calls are given as the source filed them. The rule behind the calls is not given here.

Experiments:
MDM [1] = test: Antihyperlipidemic activity in human MDM cell assessed as inhibition of acetule-LDL-induced cholesterol ester accumulation after 24 hrs; assay type: functional, cell-based
In short: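 Human monocyte-derived macrophages were incubated 24 h with 50 µg/mL acetyl-LDL plus 0.1 mM [3H]oleate conjugated to BSA, with or without compound. [3H]cholesteryl ester was separated by TLC and counted by radioscanner. Three independent experiments; means ± SD.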

MDM [2] = test: Antihyperlipidemic activity in human MDM cell assessed as inhibition of acetule-LDL-induced cholesterol ester accumulation after 5 hrs; assay type: functional, cell-based
[3] = target: T1, Sterol O-acyltransferase 1 (Homo sapiens) (UniProt P35610); test: Inhibition of human ACAT1 expressed in CHO cells assessed as inhibition of [3H]oleate-induced cholesterol ester accumulation; assay type: cell-based
T1 sequence (whole entry): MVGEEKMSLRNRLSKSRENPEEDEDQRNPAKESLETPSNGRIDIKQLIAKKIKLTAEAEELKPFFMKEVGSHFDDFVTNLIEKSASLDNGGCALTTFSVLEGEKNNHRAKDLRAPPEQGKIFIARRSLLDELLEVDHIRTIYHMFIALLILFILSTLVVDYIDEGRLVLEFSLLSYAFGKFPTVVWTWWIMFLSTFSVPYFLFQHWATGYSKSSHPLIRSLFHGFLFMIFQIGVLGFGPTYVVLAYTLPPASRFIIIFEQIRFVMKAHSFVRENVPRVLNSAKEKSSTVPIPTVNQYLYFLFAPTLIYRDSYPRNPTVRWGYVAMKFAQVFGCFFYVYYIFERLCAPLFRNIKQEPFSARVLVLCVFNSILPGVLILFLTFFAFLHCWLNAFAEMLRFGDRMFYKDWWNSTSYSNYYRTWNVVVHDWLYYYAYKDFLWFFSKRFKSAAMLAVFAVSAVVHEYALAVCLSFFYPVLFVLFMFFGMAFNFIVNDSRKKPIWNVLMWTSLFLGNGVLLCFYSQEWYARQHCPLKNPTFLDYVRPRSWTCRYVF
In short: (§1)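 CHO cells overexpressing human ACAT-1 or ACAT-2 were incubated 24 h in medium with 10% fetal calf serum, 0.1 mM [3H]oleate-BSA and the indicated compound concentrations. [3H]cholesteryl ester was separated by TLC and radioactivity measured. Repeated three times.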

[4] = target: T2, Sterol O-acyltransferase 2 (Homo sapiens) (UniProt O75908); test: Inhibition of human ACAT2 expressed in CHO cells assessed as inhibition of [3H]oleate-induced cholesterol ester accumulation; assay type: cell-based; in short: as §1
T2 sequence (whole entry): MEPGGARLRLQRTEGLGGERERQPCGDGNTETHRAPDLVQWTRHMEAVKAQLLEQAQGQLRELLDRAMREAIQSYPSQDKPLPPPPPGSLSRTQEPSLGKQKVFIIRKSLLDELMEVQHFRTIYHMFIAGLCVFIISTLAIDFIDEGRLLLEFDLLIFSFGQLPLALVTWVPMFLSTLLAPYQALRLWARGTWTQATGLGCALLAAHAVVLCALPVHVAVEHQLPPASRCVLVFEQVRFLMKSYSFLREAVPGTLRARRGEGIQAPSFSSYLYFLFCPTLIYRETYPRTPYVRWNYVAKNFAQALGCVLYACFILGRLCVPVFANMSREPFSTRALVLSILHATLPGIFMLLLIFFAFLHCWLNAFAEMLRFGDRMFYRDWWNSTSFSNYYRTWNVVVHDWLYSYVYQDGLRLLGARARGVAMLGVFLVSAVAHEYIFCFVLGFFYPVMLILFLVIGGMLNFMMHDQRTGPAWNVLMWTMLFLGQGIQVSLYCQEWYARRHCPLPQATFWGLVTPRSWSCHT

[5] = Cytotoxicity against human MDM cells at 100 uM; assay type: cell-based
Mus musculus [6] = test: Antihyperlipidemic in apoE deficient mouse assessed as reduction in LDL cholesterol level at 100 mg/kg qd after 90 hrs; assay type: functional; set-up: scale not given: the % may be the effect or the level left; conditions: in the assay text read “after 90 days” for “after 90 hrs”
In short: (§2)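 ApoE-deficient mice were fed diets with or without compound (100 mg/kg/day) for 90 days, n = 10 per group. Plasma total cholesterol, LDL cholesterol and triglyceride were then measured. Data are means ± SD.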

Mus musculus [7] = test: Antihyperlipidemic in apoE deficient mouse assessed as reduction in total cholesterol level at 100 mg/kg qd after 90 hrs; assay type: functional; set-up: scale not given: the % may be the effect or the level left; conditions: in the assay text read “after 90 days” for “after 90 hrs”; in short: as §2
Mus musculus [8] = test: Antiatherogenesis in apoE deficient mouse assessed as reduction in aortic lesions at 100 mg/kg qd; assay type: functional, Aorta; set-up: scale not given: the % may be the effect or the level left
In short: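 ApoE-deficient mice given diet with or without compound at 100 mg/kg/day for 90 days, n = 10 per group. Aortic sinus cross sections stained with oil red O and viewed at ×200. Cross-sectional lesion area was quantified and compared with untreated controls.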

Mus musculus [9] = test: Antihyperlipidemic in apoE deficient mouse assessed as reduction in triglyceride level at 100 mg/kg qd after 90 hrs; assay type: functional; set-up: scale not given: the % may be the effect or the level left; conditions: in the assay text read “after 90 days” for “after 90 hrs”; in short: as §2

Structure (SMILES) | Activity (MDM [1]) | Activity (MDM [2]) | Activity [3] | Activity [4] | Activity [5] | Activity (Mus musculus [6]) [%] | Activity (Mus musculus [7]) [%] | Activity (Mus musculus [8]) [%] | Activity (Mus musculus [9]) [%]
C[C@@H]1[C@H]2[C@H](C[C@H]3[C@@H]4CC[C@H]5C[C@@H](O)CC[C@]5(C)[C@H]4CC[C@]23C)O[C@@]12NC[C@@H](CO)C[C@@H]2O | Active | Dose-dependent effect | Dose-dependent effect | Dose-dependent effect | – | – | – | – | –
CC(=O)O[C@H]1C[C@H](CO[C@@H]2O[C@H](CO)[C@@H](O)[C@H](O)[C@H]2O)CN[C@@]12O[C@H]1C[C@H]3[C@@H]4CC[C@H]5C[C@@H](O[C@@H]6O[C@H](CO)[C@H](O[C@@H]7O[C@H](CO)[C@@H](O)[C@H](O[C@@H]8OC[C@@H](O)[C@H](O)[C@H]8O)[C@H]7O[C@H]7O[C@H](CO)[C@@H](O)[C@H](O)[C@H]7O)[C@H](O)[C@H]6O)CC[C@]5(C)[C@H]4CC[C@]3(C)[C@H]1[C@H]2C [ESCULEOSIDE A] | Active | – | – | – | Non-toxic | 25 | 25 | 52 | 45
